Test results as given in ChEMBL document CHEMBL5038610, “Ligand-based rational design, synthesis and evaluation of novel potential chemical chaperones for opsin” (Eur J Med Chem, 2021).
Active and inactive are the calls of the source. No cut-off for these calls is given here.

Key:
Bos taurus = organism: Bos taurus; experiment: Binding affinity to bovine opsin assessed as rate constant preincubated for 30 mins followed by […] addition and measured after 30 mins by UV-visible spectra method; details: time 60.0 min
In short: (§1)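 Opsin from bovine rod outer segments diluted to ~20-25 μM in PBS with 1% N-dodecyl-β-maltoside. Bleached with 532 nm green light, then pre-incubated with compound for 30 min at room temperature. 9-cis-retinal added, equimolar to opsin. Isorhodopsin formation read at 485 nm over 0–29 min. One-phase association fit gives the pseudo-first-order k, compared with DMSO vehicle. At least three repeats.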

HepG2 = experiment: Cytotoxicity against human HepG2 cells assessed as reduction in cell viability at 25 uM measured after 24 hrs by Cell-titre blue assay; format: toxicity, cell-based; details: hepg2, 24 h
In short: (§2)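 HepG2 (DMEM) or ARPE-19 (DMEM/F12) cells seeded at 1 × 10⁴ per well. Next day given medium with 2% FBS and 1 g/L glucose containing 25 μM compound, for 24 h at 37 °C. CellTiter Blue then added for 4 h; fluorescence read at 560/590 nm. Viability expressed as % of DMSO-treated cells; at least three independent measurements.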

U2OS [1] = experiment: Effect on His-tagged human P23H rhodopsin expressed in U2OS cells assessed as increase localization of P23H rhodopsin using […] as substrate at 17 to 20 uM incubated for overnight and measured by immunofluorescence microscopy analysis; format: functional, cell-based; details: dose 17-20 µM, time 12.0 hrs
In short: (§3)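 U2OS cells stably carrying C-terminal His-tagged human P23H rhodopsin, grown on polylysine coverslips. Incubated overnight in the dark with 1 μg/mL tetracycline plus compound at 17 or 20 μM (DMSO ≤0.1%); 9-cis-retinal at 5 μM serves as control. Cells fixed in 4% PFA. Surface rhodopsin stained with RetP1 before permeabilisation, total rhodopsin with anti-His after 0.1% Triton. Epifluorescence imaging, 3 independent experiments.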

ARPE-19 = experiment: Cytotoxicity against human ARPE-19 cells assessed as reduction in cell viability at 25 uM measured after 24 hrs by Cell-titre blue assay; format: toxicity, cell-based; details: arpe-19, 24 h; in short: as §2
U2OS [2] = experiment: Effect on His-tagged human P23H rhodopsin expressed in U2OS cells assessed as increase localization of P23H rhodopsin using […] as substrate at 17 uM incubated for overnight and measured by immunofluorescence microscopy analysis; format: cell-based; details: time 12.0 hrs; in short: as §3
Rhodopsin (Bos taurus) = Rhodopsin (Bos taurus) (UniProt P02699); experiment: Binding affinity to bovine rhodopsin assessed as rate constant preincubated for 30 mins followed by […] addition and measured after 30 mins by UV-visible spectra method; details: time 60.0 min; in short: as §1
Chain of Rhodopsin (Bos taurus) (P02699 whole entry): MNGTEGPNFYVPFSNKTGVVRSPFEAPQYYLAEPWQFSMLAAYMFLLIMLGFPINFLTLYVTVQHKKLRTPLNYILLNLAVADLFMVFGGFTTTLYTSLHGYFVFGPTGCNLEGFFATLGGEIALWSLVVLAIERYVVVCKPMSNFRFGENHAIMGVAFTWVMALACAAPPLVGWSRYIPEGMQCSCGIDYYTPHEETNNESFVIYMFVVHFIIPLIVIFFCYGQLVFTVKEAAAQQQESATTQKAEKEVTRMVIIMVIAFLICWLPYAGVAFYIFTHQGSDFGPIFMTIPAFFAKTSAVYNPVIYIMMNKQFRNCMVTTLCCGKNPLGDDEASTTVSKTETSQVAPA

[3] = Half life of compound; format: physicochemical

Row | Structure (SMILES) | K (Bos taurus) [min⁻¹] | Activity (HepG2) | Activity (U2OS [1]) | Activity (ARPE-19) | further results
1 | NC(=O)c1ccc(N2CCN(C(=O)c3cc(C(F)(F)F)cc(C(F)(F)F)c3)CC2)cc1 | 0.62 | Non-Toxic | Active | Non-Toxic | 
2 | C=CC(=O)Nc1ccc(CNC(=O)c2c(C)cccc2C)cc1 | 0.62 | Non-Toxic |  | Non-Toxic | 
3 | CC1=C(/C=C/C(=O)N2CCC(C#N)CC2)C(C)(C)CCC1 | 0.63 | 50% |  |  | 
4 | O=C(O)c1ccc(COC(=O)c2cc(C(F)(F)F)cc(C(F)(F)F)c2)cc1 |  | Non-Toxic |  | Non-Toxic | Activity (U2OS [2]): Active; K (Rhodopsin (Bos taurus)): 0.62 min⁻¹
5 | CC(=O)/C=C/C1=C(C)CCCC1(C)C [BETA-IONONE] | 0.2 | Non-Toxic |  | Non-Toxic | half-life [3]: 3.6 min
6 | Cc1cccc(C)c1C(=O)N1CCN(c2ccc(C(=O)O)cc2)CC1 |  |  | Active |  | 
7 | CC1=C(/C=C/C(=O)N2CCC(NC=O)CC2)C(C)(C)CCC1 |  |  | Active |  | 
8 | Cc1cccc(C)c1N1CCN(C(=O)c2ccc(C#N)cc2)CC1 |  |  | Active |  | 
9 | Cc1cccc(C)c1-c1ccc(CNc2ccc(C(N)=O)cc2)o1 | 0.61 |  |  |  | 
10 | C=C(C(=O)Nc1ccc(NC(=O)c2c(C)cccc2C)cc1)C(F)(F)F |  |  | Active |  | 
11 | C=CC(=O)Nc1ccc(NC(=O)c2c(C)cccc2C)cc1 |  |  | Active |  | 
12 | Cc1cccc(C)c1NC(=O)/C=C/c1ccc(C=O)cc1 |  | Non-Toxic | Active | Non-Toxic | 
13 | O=Cc1ccc(COC(=O)c2cc(C(F)(F)F)cc(C(F)(F)F)c2)cc1 |  | Non-Toxic |  | Non-Toxic | Activity (U2OS [2]): Active; K (Rhodopsin (Bos taurus)): 0.44 min⁻¹
14 | Cc1cccc(C)c1/C=C/C(=O)NCc1ccc(C(=O)O)cc1 |  |  | Active |  | 
15 | C=CC(=O)Nc1ccc(NC(=O)c2cc(C(F)(F)F)cc(C(F)(F)F)c2)cc1 |  |  | Active |  | 
16 | Cc1cccc(C)c1N1CCN(C(=O)c2ccc(C(N)=O)cc2)CC1 |  | Non-Toxic |  | Non-Toxic | 
17 | CC1=C(CNc2ccc(C(=O)O)cc2)C(C)(C)CCC1 |  |  | Active |  | 
18 | O=Cc1ccc(N2CCN(C(=O)c3cc(C(F)(F)F)cc(C(F)(F)F)c3)CC2)cc1 | 0.41 | Non-Toxic | Active | Non-Toxic | 
19 | CC1=C(CNc2ccc(C(N)=O)cc2)C(C)(C)CCC1 | 0.59 |  | Active |  | 
20 | CC1=C(CNc2ccc(C#N)cc2)C(C)(C)CCC1 | 0.31 | 25% |  |  | Activity (U2OS [2]): Active
21 | CC1=C(/C=C/C(=O)N2CCC(C(N)=O)CC2)C(C)(C)CCC1 |  |  | Active |  | 
22 | O=Cc1ccc(C(=O)N2CCN(c3cc(C(F)(F)F)cc(C(F)(F)F)c3)CC2)cc1 | 0.64 | Non-Toxic | Active | Non-Toxic | 
23 | CC1=C(/C=C/C(C)N2CCc3cc(C=O)ccc3C2)C(C)(C)CCC1 (stereo unspecified) |  | Non-Toxic |  | Non-Toxic | 
